Screens (PubChem)
sdo1 growth: growth rescue of sdo1-depleted yeast, primary screen, S. cerevisiae, bone marrow failure model; z-score at 10 µM; S. cerevisiae sdo1-depleted JHY4D growth rescue, OD600 30 h; stronger effect = higher value; pdr5 snq2 efflux-pump mutant strain; AID 817, 2007; 140,000 tested, 0.21% active;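 active means z-score above 3 at both the 24 hr and the 30 hr optical density reads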;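 further: z-score against mean and SD of all compound wells on the same plate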
RAM inhibit: inhibitors of the yeast RAM network, primary screen, dse1pr::URA3 reporter, 5-FOA selection; 190,000 tested, 1.8% active; inhibition, % at 50 µM; AID 868, 2007; S. cerevisiae dse1pr::URA3 reporter, 5-FOA growth OD615, 2 d; analog-sensitive cbk1-as2 kinase mutant strain;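 active means inhibition above a set limit, 3 SD over mean compound inhibition, cut at about 8.4% in these data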;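 further: 0% = DMSO-only wells with no growth and 100% = 10 µM 1-NA-PP1 full growth; inhibition rescues growth on 5-FOA so higher OD means more RAM inhibition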
BB579 growth dn: growth inhibitors of yeast BB579 in restrictive medium, primary screen, yeast lifespan-shortening project, S. cerevisiae | OD615, 48 h | inhibition, % at 10 µM | 140,000 tested, 0.51% active | AID 804, 2007;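 active means inhibition above a set limit, 3 SD over the mean compound inhibition, cut at about 44% in these data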
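Assay system: S. cerevisiae DeaD strain BB579 yeast. Medium: CSMM-D restrictive synthetic medium containing dextrose (glucose). Times: 4 h cell preincubation, 48 h compound exposure, 30 °C humidified. Signal: OD615 turbidity measurement. Benchmarks: positive control amphotericin B 10 µg/mL.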
Yeast lifespan up: compounds extending yeast replicative lifespan, primary screen, S. cerevisiae, OD615; AID 775, 2007; 130,000 tested, 0.68% active; S. cerevisiae growth with nicotinamide; deaD strain in restrictive glucose medium; inhibition of the nicotinamide effect, % at 10 µM;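 active means inhibition above a set limit, placed 3 SD over the median of all compounds, cut at about 26% in these data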;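 further: 0% = nicotinamide-treated wells and 100% = cells grown without nicotinamide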
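Assay system: DeaD-strain S. cerevisiae. Medium: CSMM-D glucose medium, restrictive. Reagent: nicotinamide, 1.5 mM, co-present with compound. Compound: 10 µM single point, 0.25% DMSO. Schedule: culture preincubation 4 h, compound exposure 48 h, both 30 °C. Detection: absorbance at 615 nm.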
An asterisk follows results filed as active. An excerpt weighted towards active compounds, which were near 2.7% of everything screened.

How did COc1ccc(-c2noc(N(C)CC(=O)Nc3cccc(C(F)(F)F)c3)n2)cc1 do in these assays?
sdo1 growth: -2.2; RAM inhibit: 10*; BB579 growth dn: -18; Yeast lifespan up: 2

How did CCc1c(C)[nH]c2nc3ccccc3n2c1=O do in these assays?
sdo1 growth: -0.1; RAM inhibit: 0; BB579 growth dn: -13; Yeast lifespan up: -6

How did CCc1ccccc1NC(=S)NCCSc1ccc(Cl)cc1 do in these assays?
RAM inhibit: 10*

How did COc1ccc([C@H]2[C@H](C(=O)OC(C)(C)C)N3N=Cc4ccccc4C3C23C(=O)c2ccccc2C3=O)cc1OC (stereo partly drawn) do in these assays?
sdo1 growth: 0.05; RAM inhibit: 5; BB579 growth dn: -11; Yeast lifespan up: 38*

How did COc1ccccc1CNC(=O)c1ccc(NS(C)(=O)=O)cc1 do in these assays?
sdo1 growth: 1.8; RAM inhibit: 0; BB579 growth dn: -39; Yeast lifespan up: 3

What do the screens show for `O=C(Nc1ccc(Oc2cccc3ccccc23)cc1)c1ccco1`?
sdo1 growth: -1.2; RAM inhibit: 9.2*; BB579 growth dn: -27; Yeast lifespan up: -20

Results for N#C/C(=C\c1ccc([N+](=O)[O-])o1)c1nc2ccccc2[nH]1 ?
sdo1 growth: -2.1; RAM inhibit: 2; BB579 growth dn: 67*; Yeast lifespan up: 21

Results for CCN1CCN(C(=O)c2ccccc2N(Cc2ccccc2)S(C)(=O)=O)CC1 ?
sdo1 growth: 0.85; RAM inhibit: 0; BB579 growth dn: -13; Yeast lifespan up: -11

Results for COC(=O)c1cccc(NC(=S)Nc2cc(Cl)ccc2OC)c1 ?
RAM inhibit: 0

How did O=C(Nc1nc(-c2ccccn2)cs1)c1ccco1 do in these assays?
RAM inhibit: 0

Results for COc1ccc(Cc2nn3c(-c4ccccc4Br)nnc3s2)cc1 ?
sdo1 growth: -2; RAM inhibit: 1; BB579 growth dn: -33; Yeast lifespan up: -18

Results for CCCCNC(=O)C(c1ccc(-c2ccccc2)cc1)N(CCN1CCOCC1)C(=O)CCCCCN1C(=O)NC(c2ccc([N+](=O)[O-])cc2)C(C(=O)OCc2ccccc2)=C1C (stereo not drawn) ?
sdo1 growth: -0.23; RAM inhibit: 3; BB579 growth dn: -16; Yeast lifespan up: 1

What do the screens show for `CSc1ccccc1NC(=O)COC(=O)c1ccc(O)cc1`?
RAM inhibit: 1

Results for CCCCOc1ccc(-c2cnc3ccccc3n2)cc1 ?
sdo1 growth: -0.14; RAM inhibit: 3; BB579 growth dn: -34; Yeast lifespan up: -2

How did O=c1c2[nH]c3ccccc3c2ncn1Cc1ccco1 do in these assays?
sdo1 growth: 0.44; RAM inhibit: 4; BB579 growth dn: -17; Yeast lifespan up: 72*

How did CCOC(=O)CSc1ccc(S(=O)(=O)N2CCCC2)cc1[N+](=O)[O-] do in these assays?
RAM inhibit: 1

What do the screens show for `COc1ccccc1OCCN1CSC(=S)N(C)C1`?
sdo1 growth: -2; RAM inhibit: -1; BB579 growth dn: 53*; Yeast lifespan up: 14

How did O=[N+]([O-])c1ccc(Sc2nc3ccccc3o2)c([N+](=O)[O-])c1 do in these assays?
sdo1 growth: -2.7; RAM inhibit: -1; BB579 growth dn: 99*; Yeast lifespan up: -11

What do the screens show for `COc1cccc(C2C(C(C)=O)=C(O)C(=O)N2CCc2c[nH]c3ccccc23)c1` (stereo not drawn)?
sdo1 growth: -0.39; RAM inhibit: 2; BB579 growth dn: -31; Yeast lifespan up: -6

Results for O=C(c1cnn(-c2ccccc2)c1)c1ccc2ccccc2c1O ?
sdo1 growth: -0.97; RAM inhibit: 10*; BB579 growth dn: -10; Yeast lifespan up: -10

Results for Cc1cccc(/C(N)=N/OC(=O)c2cccs2)c1 ?
sdo1 growth: -2; RAM inhibit: -1; BB579 growth dn: 10; Yeast lifespan up: -23

How did Cc1cccc(SCC(=O)Nc2ccccc2[N+](=O)[O-])c1 do in these assays?
RAM inhibit: 1

Results for COc1ccc(Cn2c(C3CC3)nc3ccc(NC(C)=O)cc3c2=O)cc1 ?
sdo1 growth: -0.86; RAM inhibit: 10*; BB579 growth dn: -42; Yeast lifespan up: 6

Results for Cc1ccc(NC(=O)C2C(=O)N(CCO)C3(C)CC2c2ccccc2O3)cc1 (stereo not drawn) ?
sdo1 growth: -1.5; RAM inhibit: 0; BB579 growth dn: 2; Yeast lifespan up: -7

Results for CCOC(=O)c1ccc(NC(=O)CN2C(=O)CSCC2=O)cc1 ?
sdo1 growth: 0.01; RAM inhibit: 2; BB579 growth dn: -14; Yeast lifespan up: 4

Results for COc1ccc(C(=O)OCC[N+]2(C)CCCCC2)cc1 ?
RAM inhibit: 1

Results for O=[N+]([O-])c1cccc(/C=N/n2cnnc2)c1O ?
sdo1 growth: 0.52; RAM inhibit: -1; BB579 growth dn: 76*; Yeast lifespan up: -9

What do the screens show for `CCOc1cccc(C(=O)NC(=S)Nc2ccc3c(c2)OCCO3)c1`?
RAM inhibit: 5

Results for Cc1ccc(-n2c(SCC(=O)NCc3ccco3)nc3sc4c(c3c2=O)CC(C)(C)SC4)cc1 ?
sdo1 growth: -0.83; RAM inhibit: 10*; BB579 growth dn: -66; Yeast lifespan up: 25

How did CCNc1c(N)c(=O)oc2ccccc12 do in these assays?
sdo1 growth: -0.03; RAM inhibit: 2; BB579 growth dn: 16; Yeast lifespan up: -4

What do the screens show for `O=C(O)c1ccccc1C(=O)NNc1ccc(Cl)cc1`?
sdo1 growth: -1.1; RAM inhibit: 0; BB579 growth dn: 93*; Yeast lifespan up: -24

Results for COc1ccc(Br)cc1/C=C/C(=O)Nc1ccc2ccccc2c1 ?
sdo1 growth: -0.71; RAM inhibit: 4; BB579 growth dn: -47; Yeast lifespan up: 0

What do the screens show for `Cc1ccc(C)c(NC(=S)NCCSc2ccc(Cl)cc2)c1`?
sdo1 growth: -1.9; RAM inhibit: 8; BB579 growth dn: 42; Yeast lifespan up: -4

Results for O=C(/C=C/NNC(=O)c1cccc(Br)c1)c1cccc(Br)c1 ?
sdo1 growth: 0.49; RAM inhibit: 2; BB579 growth dn: -109; Yeast lifespan up: 28*

Results for N#Cc1ccc(OCC(=O)NCCc2ccccn2)cc1 ?
sdo1 growth: 0.67; RAM inhibit: 2; BB579 growth dn: -26; Yeast lifespan up: 46*

What do the screens show for `COc1ccc(N(C(=O)COc2cccc(C)c2)S(=O)(=O)c2ccc(C)cc2)cc1`?
sdo1 growth: -0.89; RAM inhibit: 9.7*; BB579 growth dn: -44; Yeast lifespan up: 19
